Measured values gathered from unrelated publications.
Lines come from different studies, so protocols differ.
Target: Serine/threonine-protein kinase mTOR (MTOR, Homo sapiens, UniProt P42345)

| SMILES | read-out | action | method | tested at | quantity | result |
| --- | --- | --- | --- | --- | --- | --- |
| CO[C@@H]1[C@H](N(C)C(=O)c2ccccc2)C[C@H]2O[C@]1(C)n1c3ccccc3c3c4c(c5c6ccccc6n2c5c31)C(=O)NC4 | enzyme activity | inhibitor | – | 1 µM | inhibition | 0% |
| COc1ccc2oc(-c3ccc4nc(N)oc4c3)c/c(=N\c3ccccc3NC(=O)CCN)c2c1 | cell-free assay | – | – | 1 µM | remaining signal | 7% |
| CN1CCN(C(=O)c2ccc(NC(=O)Nc3ccc(N(C)c4ccnc(Nc5ccc(CS(C)(=O)=O)cc5)n4)cc3)cc2)CC1 | binding | – | – | 1 µM | remaining binding | 100% |
| CCCCC(=O)Nc1ccc(-c2ccc3ncn(CCC)c(=O)c3c2)cn1 | binding | – | competition with immobilised ligand | 0.5 µM | remaining binding | 67% |
| COc1ccc2[nH]c3c4[nH]c5ccc(OC)cc5c4c4c(c3c2c1)C(=O)NC4=O | binding | – | – | 1 µM | remaining binding | 100% |
| Cc1cc(O)c(-c2ccc([C@@H](C)CN(C)C)cc2)c2c1[nH]c(=O)c1sccc12 | cell-free assay | inhibitor | – | 0.1 µM | inhibition | 9.2% |
| C=CC(=O)N1CCC([C@@H]2CCNc3c(C(N)=O)c(-c4ccc(Oc5ccccc5)cc4)nn32)CC1 | enzyme activity | inhibitor | – | 1 µM | inhibition | 0% |
| C1=C/COCc2cc(ccc2OCCN2CCCC2)Nc2nccc(n2)-c2cccc(c2)COC/1 | binding | – | – | 0.1 µM | remaining binding | 72% |
